Source: paper PMC5869691 (Organic letters, 2018)
Converted amounts (≈) assume the structure as drawn.

Assays:
S. aureus = assay: minimum inhibitory concentration; type: cell-based, Staphylococcus aureus
Method in brief: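 Each synthetic test compound was tested against S. aureus SH1000, with USA300 and ATCC33591 as additional strains. MIC was read in both iron-rich medium (IRM) and iron-depleted medium (IDM), and values are given in μM. Vancomycin was the positive control run in parallel.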

bacterial membranes = assay: SYTOX uptake assay; type: cell-based; conditions: SYTOX fluorescence; positive control 12,3,2,3,12
Method in brief: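 All synthetic test compounds were run in a SYTOX uptake assay for membrane damage in S. aureus cells. Uptake was scored qualitatively as positive or negative.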

| SMILES | MIC against S. aureus (S. aureus) | membrane disruption (SYTOX uptake) (bacterial membranes) |
| --- | --- | --- |
| CC(=O)[C@H](C)C[C@@H](C)C[C@H](C)CC[C@@H](O)C[C@@H](O)[C@@H](CC(C)C)[C@@H](O)c1cc(O)cc(O)c1 [Baulamycin B, baulamycin B] | 500 µM (≈ 233 µg/mL) | exception |
| CCC(=O)[C@H](C)C[C@@H](C)C[C@H](C)CC[C@@H](O)C[C@@H](O)[C@@H](CC(C)C)[C@@H](O)c1cc(O)cc(O)c1 [Baulamycin A, baulamycin A] |  | tested positive for membrane disruption |
